According to PMC7919418 (Genes & Development, 2021):

Assays:
GFP reporter in OSCs [1] = test: Tethering reporter assay, λN-boxB recruitment to nascent RNA; type: cell-based, Drosophila; details: GFP by FACS, 2500 cells per experiment, normalized to control
Outline: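 OSCs carrying a GFP reporter were nucleofected with λN-tagged protein plasmids (kit V, program T-029, six Mio. cells per transfection). Fold repression was derived from FACS GFP intensity relative to control, as mean ± SD of three biological replicates. For RNAi combinations, siRNA was given, then siRNA plus tethering plasmid 2 d later, with read-out 5 d after siRNA and 3 d after plasmid. Fusion expression was checked by western blot (Atp5a loading control).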

GFP-Ctp = test: Coimmunoprecipitation with Ctp; type: binding, Drosophila; details: western blot, Panx: S2 cells, GFP-Ctp and FLAG-Panx
Outline: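 Lysates from S2 cells transfected with FLAG-Panx variant plasmids and GFP-Ctp were immunoprecipitated via GFP-Ctp. Input, unbound and immunoprecipitate fractions were analysed by western blot, with immunoprecipitate lanes loaded at 4× relative amount.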

GFP reporter in OSCs [2] = details: tethering to nascent RNA; ref Batki et al. 2019; cited from earlier work

B1: Ctp: dynein light chain protein Cut up, Drosophila ortholog of LC8; λN fusion in tethering assay (protein)
chain: MSDRKAVIKNADMSEEMQQDAVDCATQALEKYNIEKDIAAYIKKEFDKKYNPTWHCIVGRNFGSYVTHETRHFIYFYLGQVAILLFKSG
- cotranscriptional silencing (λN tethering) (GFP reporter in OSCs [1]): similarly strong repression

B2: C-terminal portion of Panx (amino acids 447–541): Panx fragment including the two predicted Ctp binding sites (protein, UniProt Q9W2H9 447-541, looked up, fragment)
chain: PTEEQETATLYKNAATQTERRTATRDAGTQVRLESKLNGAFWQNPHFDPMNLTQHQSNVMLALQEIYQTLPSATMAVKLSRALAPALAIIKGRQP
- interaction with Ctp (co-IP) (GFP-Ctp): interacted with Ctp

B3: Panx: Panoramix, SFiNX subunit (protein)
chain: MEAPMKLEVKVENYVECGINEDEATPLREGTGETPPHAFACGVPMSGSGWCSDPEDGNLVHHSATPTSDEHLQPSLDTIEPKMEPKIKEDADNAMLDSLLADPFENNSPATLQTPADVKPNAMLDSVEQGSRSCELLPSEFSKRENLDDMDLFSLKAAKTLVPDEQQSFPQNDTPIDDPEAADLIAQKREILKMLEMTAENRKVKHKKKKHKKERSHRSNKHQEESRKRNHSNSSSDEGADDKNQFDCDYRGHKKYKNRRGSASSQNESSKERKLRDTELDYVPVRPDEHFIRPIKFSNLIERRPPQVEFNTVNLSKADKRSLAVARAELVLEQIQQKANKEEPPEFHMVDTICKLPVNESFRNQDCFENPSPICNNMNVVYKFNSTPGTRIDLSKWGLETVPEATKRLLRLLGIDVARLKELQSTVKPSQRILKLKKEQLEQGLAPTEEQETATLYKNAATQTERRTATRDAGTQVRLESKLNGAFWQNPHFDPMNLTQHQSNVMLALQEIYQTLPSATMAVKLSRALAPALAIIKGRQP
- fold reporter silencing (λN tethering) (GFP reporter in OSCs [2]): ~20 fold
